Experimental data published in ChEMBL document CHEMBL4364294 (J Med Chem, 2019).

Assays:
[1] = Cmax in C57Bl6 mouse at 100 mg/kg, po administered as single dose; type: ADME, organism-based; set-up: dose 100 mg/kg, route oral; details: in vivo
Method in brief: (§1)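 C57Bl/6 mice were given single intravenous or oral doses (oral at 10 and 100 mg/kg). Plasma PK parameters were CL, AUC0-inf, t1/2, Cmax and %F.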

[2] = Permeability across basolateral to apical side in human Caco2 cells; type: ADME, cell-based; details: Caco-2, read-out: permeability
[3] = AUC (0 to infinity) in Sprague-Dawley rat at 10 mg/kg, iv administered as single dose; type: ADME, organism-based; set-up: dose 10 mg/kg, time infinity, route intravenous; details: in vivo
Method in brief: (§2)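 Sprague-Dawley rats were given single doses, intravenous at 10–50 mg/kg or oral at 10, 25 and 50 mg/kg. Plasma PK parameters were CL, AUC0-inf, t1/2, Cmax and %F.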

[4] = Clearance in dog at 1 mg/kg, iv administered as single dose; type: ADME, organism-based, Canis lupus familiaris; details: in vivo
Method in brief: (§3)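 Dogs were given single intravenous doses, or oral doses from 5 to 50 mg/kg. Plasma PK parameters were CL, AUC0-inf, t1/2, Cmax and %F.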

[5] = Cmax in dog at 5 mg/kg, po administered as single dose; type: ADME, organism-based, Canis lupus familiaris; set-up: dose 5 mg/kg, route oral; details: in vivo; method in brief: as §3
[6] = Clearance in C57Bl6 mouse at 50 mg/kg, iv administered as single dose; type: ADME, organism-based; details: in vivo; method in brief: as §1
[7] = Oral bioavailability in dog at 150 mg/kg administered as single dose; type: ADME, organism-based, Canis lupus familiaris; details: in vivo
[8] = Oral bioavailability in Sprague-Dawley rat at 50 mg/kg administered as single dose; type: ADME, organism-based; details: in vivo
Method in brief: (§4)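 Sprague-Dawley rats each received one dose of drug, either iv across 10-50 mg/kg or orally at 10, 25 and 50 mg/kg. Plasma pharmacokinetics covered CL, AUC0-inf, t1/2, Cmax and Tmax. Oral bioavailability (%F) was obtained from the oral and iv exposures.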

[9] = Aqueous solubility of the compound at pH 7.4; type: physicochemical
[10] = Aqueous solubility of the compound at pH 6.5; type: physicochemical
[11] = Clearance in dog at 10 mg/kg, iv administered as single dose; type: ADME, organism-based, Canis lupus familiaris; details: in vivo; method in brief: as §3
[12] = Cmax in dog at 15 mg/kg, po administered as single dose; type: ADME, organism-based, Canis lupus familiaris; set-up: dose 15 mg/kg, route oral; details: in vivo; method in brief: as §3
[13] = Cmax in Sprague-Dawley rat at 50 mg/kg, po administered as single dose; type: ADME, organism-based; set-up: dose 50 mg/kg, route oral; details: in vivo; method in brief: as §2
[14] = AUC (0 to infinity) in C57Bl6 mouse at 100 mg/kg, po administered as single dose; type: ADME, organism-based; set-up: dose 100 mg/kg, time infinity, route oral; details: in vivo; method in brief: as §1
[15] = AUC (0 to infinity) in dog at 15 mg/kg, po administered as single dose; type: ADME, organism-based, Canis lupus familiaris; set-up: dose 15 mg/kg, route oral, time infinity; details: in vivo; method in brief: as §3
[16] = AUC (0 to infinity) in C57Bl6 mouse at 10 mg/kg, iv administered as single dose; type: ADME, organism-based; set-up: dose 10 mg/kg, time infinity, route intravenous; details: in vivo; method in brief: as §1
[17] = Cmax in dog at 50 mg/kg, po administered as single dose; type: ADME, organism-based, Canis lupus familiaris; set-up: dose 50 mg/kg, route oral; details: in vivo; method in brief: as §3
[18] = Half life in Sprague-Dawley rat at 10 mg/kg, po administered as single dose; type: ADME, organism-based; details: in vivo; method in brief: as §4
[19] = AUC (0 to infinity) in dog at 10 mg/kg, iv administered as single dose; type: ADME, organism-based, Canis lupus familiaris; set-up: dose 10 mg/kg, time infinity, route intravenous; details: in vivo; method in brief: as §3
[20] = Half life in Sprague-Dawley rat at 25 mg/kg, iv administered as single dose; type: ADME, organism-based; details: in vivo; method in brief: as §4
[21] = Half life in Sprague-Dawley rat at 10 mg/kg, iv administered as single dose; type: ADME, organism-based; details: in vivo; method in brief: as §2
[22] = Permeability across apical to basolateral side in human Caco2 cells; type: ADME, cell-based; details: Caco-2, read-out: permeability
[23] = Clearance in Sprague-Dawley rat at 25 mg/kg, iv administered as single dose; type: ADME, organism-based; details: in vivo; method in brief: as §2
[24] = AUC (0 to infinity) in dog at 5 mg/kg, po administered as single dose; type: ADME, organism-based, Canis lupus familiaris; set-up: dose 5 mg/kg, time infinity, route oral; details: in vivo; method in brief: as §3
[25] = AUC (0 to infinity) in dog at 3 mg/kg, iv administered as single dose; type: ADME, organism-based, Canis lupus familiaris; set-up: dose 3 mg/kg, time infinity, route intravenous; details: in vivo; method in brief: as §3
[26] = AUC (0 to infinity) in Sprague-Dawley rat at 25 mg/kg, iv administered as single dose; type: ADME, organism-based; set-up: dose 25 mg/kg, route intravenous, time infinity; details: in vivo; method in brief: as §2
[27] = AUC (0 to infinity) in rat at 250 mg/kg administered twice daily for 28 days with 2 week recovery; type: ADME, organism-based; set-up: dose 250 mg/kg, time infinity; details: in vivo
[28] = Half life in C57Bl6 mouse at 10 mg/kg, iv administered as single dose; type: ADME, organism-based; details: in vivo; method in brief: as §1
[29] = Clearance in C57Bl6 mouse at 10 mg/kg, iv administered as single dose; type: ADME, organism-based; details: in vivo; method in brief: as §1
[30] = Half life in Sprague-Dawley rat at 50 mg/kg, po administered as single dose; type: ADME, organism-based; details: in vivo; method in brief: as §4
[31] = AUC (0 to infinity) in C57Bl6 mouse at 10 mg/kg, po administered as single dose; type: ADME, organism-based; set-up: dose 10 mg/kg, time infinity, route oral; details: in vivo; method in brief: as §1
[32] = Half life in dog at 1 mg/kg, iv administered as single dose; type: ADME, organism-based, Canis lupus familiaris; details: in vivo
Method in brief: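 Dogs were dosed once, by iv injection or orally, with oral doses spanning 5 to 50 mg/kg. Plasma pharmacokinetic parameters were derived: CL, AUC0-inf, t1/2, Cmax and %F.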

[33] = Toxicity in rat administered twice daily for 28 days with 2 week recovery; details: in vivo
Method in brief: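 Rats and dogs underwent 28-day repeat-dose studies with twice-daily dosing, followed by a 2-week recovery period. The NOAEL (mg/kg/dose BID) was established, and the matching systemic exposure was reported as AUC0-inf.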

[34] = Clearance in Sprague-Dawley rat at 10 mg/kg, iv administered as single dose; type: ADME, organism-based; details: in vivo; method in brief: as §2
[35] = AUC (0 to infinity) in Sprague-Dawley rat at 10 mg/kg, po administered as single dose; type: ADME, organism-based; set-up: dose 10 mg/kg, route oral, time infinity; details: in vivo; method in brief: as §2
[36] = Oral bioavailability in Sprague-Dawley rat at 25 mg/kg administered as single dose; type: ADME, organism-based; details: in vivo; method in brief: as §4

Cmax [1]: 14200 ng/mL
Papp B→A [2]: 35 ×10⁻⁶ cm/s
AUC(0-inf) [3]: 3930 ng·h/mL
clearance [4]: 59.3 mL/min/kg
Cmax [5]: 132 ng/mL
clearance [6]: 25 mL/min/kg
bioavailability [7]: 71.8%
bioavailability [8]: 44.1%
solubility [9]: > 200 µM
solubility [10]: > 200 µM
clearance [11]: 53.7 mL/min/kg
Cmax [12]: 1400 ng/mL
Cmax [13]: 10000 ng/mL
AUC(0-inf) [14]: 60200 ng·h/mL
AUC(0-inf) [15]: 1040 ng·h/mL
AUC(0-inf) [16]: 6130 ng·h/mL
Cmax [17]: 7860 ng/mL
half-life [18]: 1.05 h
AUC(0-inf) [19]: 3130 ng·h/mL
half-life [20]: 1.25 h
half-life [21]: 1.44 h
Papp A→B [22]: 22.7 ×10⁻⁶ cm/s
clearance [23]: 32 mL/min/kg
AUC(0-inf) [24]: 207 ng·h/mL
AUC(0-inf) [25]: 901 ng·h/mL
AUC(0-inf) [26]: 13400 ng·h/mL
AUC(0-inf) [27]: 22500 ng·h/mL
half-life [28]: 3.9 h
clearance [29]: 27.5 mL/min/kg
half-life [30]: 1.06 h
AUC(0-inf) [31]: 3780 ng·h/mL
half-life [32]: 2.2 h
clearance [34]: 44.6 mL/min/kg
AUC(0-inf) [35]: 1630 ng·h/mL
bioavailability [36]: 60.4%
SMILES: O[C@H](C[C@H]1c2c(F)cccc2-c2cncn21)[C@H]1CC[C@H](O)CC1 [NAVOXIMOD]
NOAEL at 28 days [33]: 250 mg/kg
